Test [1] relates to HEL. As to the kind of experiment: Cytotoxicity against hemoglobin treated human HEL cells assessed as growth inhibition at 2 uM treated for 24 hrs post hemoglobin challenge measured after 48 hrs by MTT assay. It is filed as functional, cell-based. The procedure, abridged:
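HEL cells in RPMI 1640/10% FBS, 37 °C, 5% CO₂, plated ≥4 h before treatment; pretreated 1 h with hemoglobin (0, 2.5, 5, 10 or 20 µM), then 2 µM compound for 24 h, incubated a further 48 h. MTT 0.5%, 4 h, formazan dissolved in DMSO, absorbance 490 and 630 nm; percent growth inhibition versus control; three independent experiments, mean ± SD.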

The target of test [2] is Histone deacetylase 1 (Homo sapiens) (UniProt Q13547). The note with it: MV4-11, 12.5 to 200 nM.
Sequence of Histone deacetylase 1 (Homo sapiens) (Q13547 whole entry): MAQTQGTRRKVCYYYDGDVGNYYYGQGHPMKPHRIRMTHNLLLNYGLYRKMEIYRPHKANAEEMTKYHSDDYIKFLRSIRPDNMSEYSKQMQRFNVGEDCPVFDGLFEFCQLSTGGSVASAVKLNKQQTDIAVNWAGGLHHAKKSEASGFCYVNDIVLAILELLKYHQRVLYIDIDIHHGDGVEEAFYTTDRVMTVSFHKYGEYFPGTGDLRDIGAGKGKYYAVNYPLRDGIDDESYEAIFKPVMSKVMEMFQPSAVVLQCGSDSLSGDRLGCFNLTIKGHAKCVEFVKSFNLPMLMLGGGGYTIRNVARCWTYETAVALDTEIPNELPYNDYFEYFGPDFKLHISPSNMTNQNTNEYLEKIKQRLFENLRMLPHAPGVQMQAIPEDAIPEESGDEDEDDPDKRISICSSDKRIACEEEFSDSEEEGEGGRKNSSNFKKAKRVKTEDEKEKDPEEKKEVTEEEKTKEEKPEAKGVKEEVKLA
Test [3] has as its target T1, Protein deacetylase HDAC6 (Homo sapiens, UniProt Q9UBN7).
T1 sequence (Q9UBN7 whole entry): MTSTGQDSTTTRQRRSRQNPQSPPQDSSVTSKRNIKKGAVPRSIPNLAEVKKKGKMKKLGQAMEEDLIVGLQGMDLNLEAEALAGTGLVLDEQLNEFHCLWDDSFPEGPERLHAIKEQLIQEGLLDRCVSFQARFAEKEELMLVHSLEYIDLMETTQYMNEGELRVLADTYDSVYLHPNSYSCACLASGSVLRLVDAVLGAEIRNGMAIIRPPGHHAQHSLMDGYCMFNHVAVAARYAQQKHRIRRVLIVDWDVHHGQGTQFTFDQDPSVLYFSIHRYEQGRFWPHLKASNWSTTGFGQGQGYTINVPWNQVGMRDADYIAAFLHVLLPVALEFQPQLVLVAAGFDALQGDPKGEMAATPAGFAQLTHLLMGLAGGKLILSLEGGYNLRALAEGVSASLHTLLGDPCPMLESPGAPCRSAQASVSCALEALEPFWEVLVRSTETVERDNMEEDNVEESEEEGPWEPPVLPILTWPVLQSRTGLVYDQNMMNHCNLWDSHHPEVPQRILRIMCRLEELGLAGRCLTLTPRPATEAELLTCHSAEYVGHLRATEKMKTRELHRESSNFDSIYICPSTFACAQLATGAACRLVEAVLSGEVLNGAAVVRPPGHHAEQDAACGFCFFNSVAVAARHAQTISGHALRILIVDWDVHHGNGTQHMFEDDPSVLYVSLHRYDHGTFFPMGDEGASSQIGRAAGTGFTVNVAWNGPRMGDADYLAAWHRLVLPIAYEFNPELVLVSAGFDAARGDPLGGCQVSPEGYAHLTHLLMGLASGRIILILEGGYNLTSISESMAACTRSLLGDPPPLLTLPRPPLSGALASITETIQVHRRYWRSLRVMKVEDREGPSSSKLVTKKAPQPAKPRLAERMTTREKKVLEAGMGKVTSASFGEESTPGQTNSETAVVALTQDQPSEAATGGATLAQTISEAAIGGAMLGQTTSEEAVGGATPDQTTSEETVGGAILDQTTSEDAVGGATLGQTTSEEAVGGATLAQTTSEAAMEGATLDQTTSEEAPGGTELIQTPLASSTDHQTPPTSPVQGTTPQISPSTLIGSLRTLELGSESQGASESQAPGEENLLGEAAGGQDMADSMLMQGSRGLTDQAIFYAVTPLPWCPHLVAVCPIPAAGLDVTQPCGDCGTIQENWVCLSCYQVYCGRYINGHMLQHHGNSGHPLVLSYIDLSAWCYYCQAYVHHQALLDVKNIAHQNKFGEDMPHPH
As to the kind of experiment: Inhibition of full length human recombinant HDAC6 expressed in baculovirus infected insect S9 cells using Ac-Leu-GlyLys(Ac)-AMC as substrate after 30 mins by fluorescence assay.

Test [4] deals with HEL. As to the kind of experiment: Induction of apoptosis in human HEL cells after 24 hrs by 7-AAD-annexin-V/propidium iodide staining-based flow cytometric analysis. Type of test: functional, cell-based. The procedure, abridged: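 HEL cells (1 × 10⁵/well) grown 24 h, then treated 24 h at 0.5, 1 or 2 µM in fresh medium; 0.1% DMSO control. Cells collected, washed with cold PBS, stained in binding buffer with 7-AAD and propidium iodide (PE-Annexin V kit) 15 min at 25 °C in the dark; apoptotic fraction by flow cytometry.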

Test [5] relates to HEL. Kind of test: Antitumor activity against human HEL cells xenografted in BALB/c-nu mouse assessed as decrease in tumor volume at 100 mg/kg/day, po administered for 21 days measured every 3 days during compound dosing relative to control. It is filed as functional. The procedure, abridged: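 Male athymic nude mice (6–8 weeks) inoculated s.c. in right flank with HEL cells cultured in RPMI 1640/10% FBS; treatment began when tumors were about 100 mm³ (~10 days), 6 mice per group. Oral gavage daily for 21 days; vehicle control PBS containing DMSO. Caliper measurement every 3 days, V = ab²/2; T/C = mean RTV treated / mean RTV control, RTV = Vt/V0.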

For test [6], the target named is Histone deacetylase 2 (Homo sapiens) (UniProt Q92769). The settings on record: HEL, 1 to 10 uM.
Sequence of Histone deacetylase 2 (Homo sapiens) (Q92769 whole entry): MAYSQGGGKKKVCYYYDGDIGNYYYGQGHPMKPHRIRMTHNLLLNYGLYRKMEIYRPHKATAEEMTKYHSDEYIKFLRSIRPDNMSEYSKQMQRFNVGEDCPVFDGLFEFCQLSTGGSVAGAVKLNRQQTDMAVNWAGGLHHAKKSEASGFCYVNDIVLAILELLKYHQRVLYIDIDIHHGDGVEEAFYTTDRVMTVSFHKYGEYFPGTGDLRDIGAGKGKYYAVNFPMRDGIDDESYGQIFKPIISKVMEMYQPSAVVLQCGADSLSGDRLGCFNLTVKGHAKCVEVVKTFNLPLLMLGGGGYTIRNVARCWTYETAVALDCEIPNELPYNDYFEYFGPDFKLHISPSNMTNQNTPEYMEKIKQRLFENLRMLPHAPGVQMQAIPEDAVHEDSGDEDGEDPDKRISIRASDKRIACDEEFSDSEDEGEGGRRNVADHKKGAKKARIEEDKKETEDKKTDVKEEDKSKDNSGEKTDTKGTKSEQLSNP
Test [7] deals with HEL. As to the kind of experiment: Antitumor activity against human HEL cells xenografted in po dosed BALB/c-nu mouse administered for 21 days measured every 3 days during compound dosing. It is filed as functional, organism-based. The method in brief:
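Subcutaneous HEL xenograft in right flank of male athymic nude mice, 6 per group, dosing started at ~100 mm³. Oral administration at 100 or 120 mg/kg/day for 21 consecutive days; controls given PBS containing DMSO. Tumors measured by caliper every 3 days (V = ab²/2); tumors weighed after sacrifice; mean ± SD.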

The test system of test [8] is HEL. As to the kind of experiment: Cell cycle arrest in human HEL cells assessed as accumulation at G2 phase at 0.5 uM after 48 hrs by propidium iodide staining-based flow cytometric analysis (reference value: 5.28%). Type of test: functional.
Test [9] is described as follows: Cytotoxicity against human KG1 cells assessed as growth inhibition after 48 hrs by MTT assay. It is filed as functional, cell-based. The note with it: KG-1, 48 h.
A short description of test [10]: Cytotoxicity against human MDA cells assessed as growth inhibition after 48 hrs by MTT assay. Type of test: functional, cell-based.
For test [11], the target named is Histone deacetylase 2 (Homo sapiens) (UniProt Q92769). The settings on record: HEL, 10 uM.
Test [12] is described as follows: Cytotoxicity against human ES2 cells assessed as growth inhibition after 48 hrs by MTT assay. Type of test: functional, cell-based. The note with it: ES-2, 48 h.
The next test addresses T2, Histone deacetylase 11 (Homo sapiens, UniProt Q96DB2).
T2 sequence (Q96DB2 whole entry): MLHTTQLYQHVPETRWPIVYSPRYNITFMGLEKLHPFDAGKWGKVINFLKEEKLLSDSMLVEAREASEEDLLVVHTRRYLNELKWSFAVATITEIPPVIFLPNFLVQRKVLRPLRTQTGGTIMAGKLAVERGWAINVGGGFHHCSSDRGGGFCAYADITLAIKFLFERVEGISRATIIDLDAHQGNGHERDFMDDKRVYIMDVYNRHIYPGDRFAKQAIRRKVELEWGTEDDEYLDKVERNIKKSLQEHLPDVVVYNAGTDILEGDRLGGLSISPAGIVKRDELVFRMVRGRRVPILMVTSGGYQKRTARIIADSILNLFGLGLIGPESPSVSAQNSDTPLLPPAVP
As to the kind of experiment: Inhibition of full length human recombinant HDAC11 expressed in baculovirus infected insect S9 cells after 30 mins by fluorescence assay.

Another test relates to HUVEC. As to the kind of experiment: Cytotoxicity against HUVEC assessed as growth inhibition after 48 hrs by MTT assay. It is filed as cell-based. The settings on record: Homo sapiens.

Active and inactive are the calls of the source. The calls are words filed in the database; no cut-off is given here.

For `O=C(CCCCCOc1no[n+]([O-])c1S(=O)(=O)c1ccccc1)NO`, the “growth inhibition (GI)” value with HEL [1] was “inactive”. Also, the inhibition result in test [2] and in test [6] was “Active” each time. Besides, the half-maximal inhibitory concentration (IC50) in [3] worked out at 7.4 nM; in [9] it was 1750 nM; in [10] it was 2250 nM; in test [12] it was 1390 nM; on Histone deacetylase 11, 608 nM; in the test on HUVEC it was 27100 nM. In addition, the values for the Activity entry in the test with HEL [4], in the test with HEL [7] and in the test with HEL [8] were “Dose-dependent effect”, “Dose-dependent effect” and 0.45%, respectively. For the same molecule, the T/C with HEL [5] came out at 56%. Moreover, the inhibition result in test [11] was “inactive”.

These data come from ChEMBL document CHEMBL3425494, “Design, synthesis, and antitumor evaluation of novel histone deacetylase inhibitors equipped with a phenylsulfonylfuroxan module as a nitric oxide donor” (J Med Chem, 2015).
